The term IC50 denotes the concentration needed to halve the response being measured.

In data set [1] the test system is Radical scavenging activity. In words: Antioxidant activity assessed as DPPH radical scavenging activity. It counts as functional. The method, boiled down:
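Test compound in ethanol mixed with 2 mL of 0.1 mM DPPH solution; held 30 min at room temperature, then absorbance at 520 nm read. EC50 estimated by probit transformation; IC50 as mean ± SD of five replicates.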
On the technique in general: The DPPH test is a chemical assay of radical scavenging.

The subject of data set [2] is Raji. In words: Inhibition of TPA-induced EBV-early antigen activation in human Raji cells at 0.32 nmol after 48 hrs relative to TPA. On the set-up: scale not given: the % may be the effect or the level left. As to conditions: human gammaherpesvirus 4. In kind it is cell-based. The method, boiled down: (§1)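 Raji cells at 10^6 cells/mL were resuspended in RPMI 1640 with 10% FCS. Induction used 4 mM n-butyric acid plus 32 pmol TPA (20 ng/mL), with test compound added in DMSO. After 48 h at 37 °C, EA-positive cells were scored blind, at least 500 cells per assay. Activation is expressed as % of TPA-only control (100%) ± SD.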

Data set [3] relates to Raji. Nature of the data set: Inhibition of TPA-induced EBV-early antigen activation in human Raji cells at 3.2 nmol after 48 hrs relative to TPA. It counts as cell-based. On the set-up: scale not given: the % may be the effect or the level left. The conditions noted are these: human gammaherpesvirus 4. The method, boiled down: as §1
The nature of data set [4]: Cytotoxicity against human Raji cells assessed as cell viability at 3.2 nmol after 48 hrs by trypan blue assay. It counts as cell-based. The conditions noted are these: read-out: Activity. The procedure, abridged:
(§2)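 Raji cells grown to 10^6 cells/mL, pelleted, and resuspended in RPMI 1640 with 10% FCS. Medium held 4 mM n-butyric acid, 32 pmol TPA (20 ng/mL, in DMSO) and test compound in DMSO. Incubated 48 h at 37 °C. Cell number and viability counted by hemocytometer with Trypan Blue; at least 60% survival required for a valid result.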

Data set [5] in a line: Cytotoxicity against human Raji cells assessed as cell viability at 32 nmol after 48 hrs by trypan blue assay. In kind it is cell-based. The conditions noted are these: read-out: Activity. The procedure, abridged: as §2
The nature of data set [6]: Cytotoxicity against human Raji cells assessed as cell viability at 0.32 nmol after 48 hrs by trypan blue assay. In kind it is cell-based. The conditions noted are these: read-out: Activity. The method, boiled down: as §2
For data set [7], the system named is Raji. Nature of the data set: Inhibition of TPA-induced EBV-early antigen activation in human Raji cells at 16 nmol after 48 hrs relative to TPA. In kind it is cell-based. Further details: scale not given: the % may be the effect or the level left. The conditions noted are these: human gammaherpesvirus 4. The method, boiled down:
as §1

Data set [8] can be described thus: Cytotoxicity against human Raji cells assessed as cell viability at 16 nmol after 48 hrs by trypan blue assay. It counts as cell-based. The conditions noted are these: read-out: Activity. The procedure, abridged: as §2
Data set [9] concerns Raji. Nature of the data set: Inhibition of TPA-induced EBV-early antigen activation in human Raji cells at 32 nmol after 48 hrs relative to TPA. It counts as cell-based. Further details: scale not given: the % may be the effect or the level left. As to conditions: human gammaherpesvirus 4. The procedure, abridged: as §1

For the compound `COc1cc(C(=O)C2=C3OC(C)(C)[C@@H](CC=C(C)C)C[C@@]34C[C@@H](CC=C(C)C)C(C)(C)[C@@](CC=C(C)C)(C2=O)C4=O)ccc1O`, in [1], the 50% inhibitory concentration (IC50) is above 100 µM. Moreover, the Activity is 100% in the data set with Raji [2], 89% with Raji [3], 60.1% in the data set with Raji [7] and 18.5% in the data set with Raji [9]. In addition, the viability at 48 h, 3.2 nmol in data set [4] was above 80%. In [5], the viability at 48 h, 32 nmol came to 60%. In [6], the viability at 48 h, 0.32 nmol is above 80%. For the same compound, the viability at 48 h, 16 nmol in data set [8] is above 80%.
As to `C=C(C)[C@@H](CC=C(C)C)C[C@@]12C[C@@H](CC=C(C)C)C(C)(C)[C@@](CC=C(C)C)(C(=O)C(C(=O)c3ccc(O)c(O)c3)=C1O)C2=O` [GARCINOL], the IC50 in [1] was found to be 10.2 µM. Moreover, the Activity worked out at 100% with Raji [2], 84.9% in the data set on Raji [3], 47% in the data set with Raji [7] and 14.4% in the data set on Raji [9]. In addition, in [4], the viability at 48 h, 3.2 nmol was above 80%. For the same compound, in data set [5], the viability at 48 h, 32 nmol is 60%. For the same compound, the viability at 48 h, 0.32 nmol in data set [6] was above 80%. Also, the viability at 48 h, 16 nmol in [8] is above 80%.
In the case of VITAMIN E, in data set [1], the 50% inhibitory concentration (IC50) is 22.8 µM.
With `CC(C)=CC[C@@H]1C[C@@]2(CC=C(C)C)C(=O)[C@](CC=C(C)C)(C(=O)C(C(=O)c3ccccc3)=C2O)C1(C)C` [CLUSIANONE], the IC50 in data set [1] was above 100 µM. Further, the Activity with Raji [2] was found to be 100%; in the data set with Raji [3] it was 87.7%; in the data set on Raji [7], 53.7%; in the data set on Raji [9] it was 17.4%. In addition, the viability at 48 h, 3.2 nmol in data set [4] was above 80%. The viability at 48 h, 32 nmol in [5] worked out at 60%. Moreover, the viability at 48 h, 0.32 nmol in data set [6] was above 80%. Further, in data set [8], the viability at 48 h, 16 nmol was above 80%.
`CC1(C)[C@@H](O)CC[C@]2(C)[C@H]3C(=O)C=C4[C@@H]5C[C@@](C)(C(=O)O)CC[C@]5(C)CC[C@@]4(C)[C@]3(C)CC[C@@H]12` [ENOXOLONE]: the Activity is 100% in the data set with Raji [2], 100% with Raji [3], 54.3% with Raji [7] and 15.6% in the data set with Raji [9]. In [4], the viability at 48 h, 3.2 nmol is above 80%. Also, the viability at 48 h, 32 nmol in [5] was above 80%. Moreover, the viability at 48 h, 16 nmol in data set [8] is above 80%.
On to `O=C(c1ccc(O)c(O)c1)c1c(O)cc(O)cc1O` [MACLURIN], for which the Activity came out at 94.3% in the data set with Raji [2], 80.2% in the data set with Raji [3], 52.7% in the data set with Raji [7] and 0% in the data set on Raji [9]. In addition, the viability at 48 h, 3.2 nmol in data set [4] was above 80%. Moreover, the viability at 48 h, 32 nmol in data set [5] is 70%. For the same compound, the viability at 48 h, 0.32 nmol in data set [6] is above 80%. Besides, the viability at 48 h, 16 nmol in data set [8] is above 80%.
As for `CC(C)=CC[C@H]1C[C@@]23C[C@@H](CC=C(C)C)C(C)(C)[C@@](CC=C(C)C)(C(=O)C(C(=O)c4ccc(O)c(O)c4)=C2OC1(C)C)C3=O` [CAMBOGIN], the IC50 in data set [1] amounted to 13.3 µM. Further, the Activity was determined as 100% in the data set on Raji [2], 87.1% with Raji [3], 56% in the data set on Raji [7] and 17.7% in the data set on Raji [9]. In addition, the viability at 48 h, 3.2 nmol in data set [4] is above 80%. The viability at 48 h, 32 nmol in data set [5] stood at 60%. Also, the viability at 48 h, 0.32 nmol in data set [6] was above 80%. In addition, in [8], the viability at 48 h, 16 nmol was above 80%.
As to `C=C(C)[C@@H](CC=C(C)C)C[C@@]12C[C@@H](CC=C(C)C)C(C)(C)[C@@](CC=C(C)C)(C(=O)C(C(=O)c3ccc(O)c(OC)c3)=C1O)C2=O`, in [1], the half-maximal inhibitory concentration (IC50) was above 100 µM. The Activity in the data set on Raji [2] was found to be 100%; in the data set with Raji [3], 88.1%; with Raji [7], 54.9%; in the data set with Raji [9] it was 19.7%. Besides, the viability at 48 h, 3.2 nmol in data set [4] is above 80%. Further, in data set [5], the viability at 48 h, 32 nmol was 60%. The viability at 48 h, 0.32 nmol in data set [6] was above 80%. Further, the viability at 48 h, 16 nmol in data set [8] is above 80%.

For the origin of these results see ChEMBL document CHEMBL1158902, “Polyprenylated benzophenones from Garcinia assigu and their potential cancer chemopreventive activities” (J Nat Prod, 2003).
